≈ marks a conversion by molar mass, not a printed value.
How the values were obtained:
[1] = Solubility in alphaMEM culture medium containing 5% FCS at 22 degC; format: physicochemical
How it was run: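 Solubility was measured in αMEM with 5% FCS, equilibrated with 5% CO₂/air, at 22 °C.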

[2] = system: SK-OV-3; test: Cytotoxicity against human SKOV3 cells assessed as reduction of cell density incubated for 4 hrs in oxic (aerobic) condition measured 5 days post dose by SRB assay; format: functional, cell-based
How it was run: (§1)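 Log-phase monolayers given a 4 h drug exposure under aerobic (20% O₂) or anoxic (<20 ppm O₂) conditions. Cells were then stained with sulforhodamine B 5 days later. IC50 was interpolated as the concentration that cut cell density to 50% of same-plate controls. Values are means of two to seven experiments.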

[3] = system: SK-OV-3; test: Cytotoxicity against human SKOV3 cells assessed as reduction of cell density incubated for 4 hrs in hypoxic (anoxic) condition measured 5 days post dose by SRB assay; format: functional, cell-based; how it was run: as §1
[4] = system: SK-OV-3; test: Hypoxic cytotoxicity ratio, ratio of IC50 for human SKOV3 cells in oxic (aerobic) condition to IC50 for human SKOV3 cells in hypoxic (anoxic) conditions; format: functional
How it was run: (§2)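 HCR was calculated as IC50(oxic)/IC50(hypoxic) after 4 h drug exposure at 20% O₂ or <20 ppm O₂, with SRB read-out 5 days later.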

[5] = system: HT-29; test: Cytotoxicity against human HT-29 cells assessed as reduction of cell density incubated for 4 hrs in oxic (aerobic) condition measured 5 days post dose by SRB assay; format: functional, cell-based; how it was run: as §1
[6] = system: HT-29; test: Cytotoxicity against human HT-29 cells assessed as reduction of cell density incubated for 4 hrs in hypoxic (anoxic) condition measured 5 days post dose by SRB assay; format: functional, cell-based; how it was run: as §1
[7] = system: HT-29; test: Hypoxic cytotoxicity ratio, ratio of IC50 for human HT-29 cells in oxic (aerobic) condition to IC50 for human HT-29 cells in hypoxic (anoxic) conditions; format: functional; how it was run: as §2
[8] = system: CHO-AA8; test: Cytotoxicity against chinese hamster ovary AA8 cells incubated for 4 hrs; format: functional, cell-based; conditions: Cricetulus griseus, CHO-AA8, 4 h
[9] = system: EMT6; test: Cytotoxicity against mouse EMT6 cells; format: functional, cell-based
[10] = system: SK-OV-3; test: Cytotoxicity against human SKOV3 cells; format: functional, cell-based
How it was run: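 Log-phase SKOV3 ovarian carcinoma monolayers were exposed to drug for 4 h under aerobic (20% O₂) or anoxic (<20 ppm O₂) conditions, then stained with sulforhodamine B 5 days later. IC50 was interpolated as the concentration that cut cell density to 50% of same-plate controls, given as mean ± SEM of 2–7 experiments. HCR is IC50(oxic)/IC50(hypoxic), taken as means of intraexperiment ratios.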

| Compound | solubility [1] [µM] | IC50 [2] [nM] | IC50 [3] [nM] | Ratio IC50 [4] | IC50 [5] [nM] | IC50 [6] [nM] | Ratio IC50 [7] | IC50 [8] [nM] | IC50 [9] [nM] | IC50 [10] [nM] |
| --- | --- | --- | --- | --- | --- | --- | --- | --- | --- | --- |
| O=C(c1cc2cc(OCCO)ccc2[nH]1)N1CC(COS(=O)(=O)Cc2ccccc2)c2c1cc([N+](=O)[O-])c1ccccc21 (stereo not drawn) | 46 (≈ 27.7 µg/mL) | 1200 | 210 | 7.1 | 1800 | 660 | 2.4 | – | – | – |
| COc1ccc(/C=C/C(=O)N2CC(COS(=O)(=O)Cc3ccccc3)c3c2cc([N+](=O)[O-])c2ccccc32)cc1O (stereo not drawn) | 35 (≈ 20.1 µg/mL) | 570 | 160 | 3.9 | 1000 | 1000 | 1.1 | – | – | – |
| COc1cc2cc(C(=O)N3CC(COS(=O)(=O)c4ccc(C)cc4)c4c3cc([N+](=O)[O-])c3ccccc43)[nH]c2c(OC)c1OC (stereo not drawn) | 89 (≈ 56.2 µg/mL) | 8800 | 220 | 72 | 12000 | 470 | 28 | – | – | – |
| Cc1ccc(S(=O)(=O)OCC2CN(C(=O)c3cc4cc(OCCO)ccc4[nH]3)c3cc([N+](=O)[O-])c4ccccc4c32)cc1 (stereo not drawn) | 29 (≈ 17.4 µg/mL) | 3000 | 770 | 2.8 | 3300 | 2700 | 0.81 | – | – | – |
| COc1ccc2[nH]c(C(=O)N3CC(COS(=O)(=O)c4ccc(C)cc4)c4c3cc([N+](=O)[O-])c3ccccc43)cc2c1 (stereo not drawn) | 12 (≈ 6.86 µg/mL) | 11000 | 380 | 34 | 6500 | 700 | 7.9 | – | – | – |
| Nc1cc2c(c3ccccc13)C(CCl)CN2C(=O)c1cc2cc(OCCO)ccc2[nH]1 (stereo not drawn) | 22 (≈ 9.59 µg/mL) | 3.3 | 4.2 | 0.8 | – | – | – | – | – | – |
| COc1cc2cc(C(=O)N3CC(COS(C)(=O)=O)c4c3cc(N)c3ccccc43)[nH]c2c(OC)c1OC (stereo not drawn) | 15 (≈ 7.88 µg/mL) | – | – | – | – | – | – | – | – | – |
| COc1cc2cc(C(=O)N3CC(CCl)c4c3cc([N+](=O)[O-])c3ccccc43)[nH]c2c(OC)c1OC (stereo not drawn) | 5 (≈ 2.48 µg/mL) | 4200 | 1700 | – | 3400 | 1600 | – | – | – | – |
| COc1cc2cc(C(=O)N3CC(CCl)c4c3cc(N)c3ccccc43)[nH]c2c(OC)c1OC (stereo not drawn) | – | – | – | – | – | – | – | < 1 | 0.4 | 1.2 |
| CN(C)CCOc1ccc2[nH]c(C(=O)N3CC(CCl)c4c3cc([N+](=O)[O-])c3ccccc43)cc2c1 (stereo not drawn) | 193 (≈ 95.1 µg/mL) | 1400 | 870 | – | 470 | 480 | – | – | – | – |

— ChEMBL document CHEMBL1811874, “The effect of sulfonate leaving groups on the hypoxia-selective toxicity of nitro analogs of the duocarmycins” (Bioorg Med Chem, 2011)
